Results reported in ChEMBL document CHEMBL1133106, “Synthesis and evaluation of peptidomimetics as selective inhibitors and active site probes of nitric oxide synthases” (J Med Chem, 2000).
Non-standard residues stand in square brackets, D forms with d. Residues, ends and D or L forms follow the SMILES beside them. *: point of attachment. Arg(NO2) = N=C(NCCC[C@H](N)C(=O)O)N[N+](=O)[O-]; NMeDab = CN[C@@H](CCN)C(=O)O; Orn = NCCC[C@H](N)C(=O)O; Dab = NCC[C@H](N)C(=O)O; Cbz = O=C(OCc1ccccc1)*; OtBu = CC(C)(C)O*

Tests used:
[1] = Ratio of binding affinity of eNOS to nNOS
Outline: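 Ratio of apparent Ki values (eNOS Ki over nNOS Ki). Recombinant bovine eNOS and nNOS were isolated from E. coli expression. NO formation was followed by the hemoglobin capture assay with 10 µM L-arginine and at least three inhibitor concentrations.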

[2] = molecular target: T1, Nitric oxide synthase, inducible (Mus musculus, UniProt P29477)
T1 sequence (P29477 whole entry): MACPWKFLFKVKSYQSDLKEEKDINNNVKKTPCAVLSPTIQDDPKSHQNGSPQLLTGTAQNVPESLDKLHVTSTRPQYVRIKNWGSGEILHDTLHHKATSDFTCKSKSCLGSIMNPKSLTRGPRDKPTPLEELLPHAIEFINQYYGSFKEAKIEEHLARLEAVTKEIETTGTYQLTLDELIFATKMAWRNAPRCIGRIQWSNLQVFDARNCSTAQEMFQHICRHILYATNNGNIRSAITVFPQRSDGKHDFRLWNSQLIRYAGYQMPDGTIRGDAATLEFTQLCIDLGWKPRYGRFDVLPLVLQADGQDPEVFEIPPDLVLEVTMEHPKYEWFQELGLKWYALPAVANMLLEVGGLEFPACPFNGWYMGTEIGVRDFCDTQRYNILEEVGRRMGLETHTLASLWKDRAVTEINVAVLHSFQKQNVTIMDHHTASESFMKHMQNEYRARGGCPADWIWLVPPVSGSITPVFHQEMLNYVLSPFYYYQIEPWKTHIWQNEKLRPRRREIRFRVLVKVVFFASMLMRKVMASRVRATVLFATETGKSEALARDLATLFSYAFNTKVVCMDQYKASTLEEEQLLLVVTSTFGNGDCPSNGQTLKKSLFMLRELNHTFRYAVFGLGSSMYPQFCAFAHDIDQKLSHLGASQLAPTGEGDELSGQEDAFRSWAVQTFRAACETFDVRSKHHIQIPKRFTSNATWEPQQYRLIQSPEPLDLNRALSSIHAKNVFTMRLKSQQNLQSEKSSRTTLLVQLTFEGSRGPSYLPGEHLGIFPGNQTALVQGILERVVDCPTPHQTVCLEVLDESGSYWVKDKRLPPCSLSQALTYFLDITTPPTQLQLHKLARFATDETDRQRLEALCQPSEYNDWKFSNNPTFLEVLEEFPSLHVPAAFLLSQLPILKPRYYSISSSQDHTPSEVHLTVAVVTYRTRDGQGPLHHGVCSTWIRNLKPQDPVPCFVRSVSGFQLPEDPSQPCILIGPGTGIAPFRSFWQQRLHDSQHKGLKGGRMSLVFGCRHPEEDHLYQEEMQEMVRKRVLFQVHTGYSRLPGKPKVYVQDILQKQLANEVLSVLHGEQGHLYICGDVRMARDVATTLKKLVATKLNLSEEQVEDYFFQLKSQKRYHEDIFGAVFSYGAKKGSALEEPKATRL

Nitric oxide synthase 3 = molecular target: T2, Nitric oxide synthase 3 (Bos taurus, UniProt P29473)
T2 sequence (P29473 whole entry): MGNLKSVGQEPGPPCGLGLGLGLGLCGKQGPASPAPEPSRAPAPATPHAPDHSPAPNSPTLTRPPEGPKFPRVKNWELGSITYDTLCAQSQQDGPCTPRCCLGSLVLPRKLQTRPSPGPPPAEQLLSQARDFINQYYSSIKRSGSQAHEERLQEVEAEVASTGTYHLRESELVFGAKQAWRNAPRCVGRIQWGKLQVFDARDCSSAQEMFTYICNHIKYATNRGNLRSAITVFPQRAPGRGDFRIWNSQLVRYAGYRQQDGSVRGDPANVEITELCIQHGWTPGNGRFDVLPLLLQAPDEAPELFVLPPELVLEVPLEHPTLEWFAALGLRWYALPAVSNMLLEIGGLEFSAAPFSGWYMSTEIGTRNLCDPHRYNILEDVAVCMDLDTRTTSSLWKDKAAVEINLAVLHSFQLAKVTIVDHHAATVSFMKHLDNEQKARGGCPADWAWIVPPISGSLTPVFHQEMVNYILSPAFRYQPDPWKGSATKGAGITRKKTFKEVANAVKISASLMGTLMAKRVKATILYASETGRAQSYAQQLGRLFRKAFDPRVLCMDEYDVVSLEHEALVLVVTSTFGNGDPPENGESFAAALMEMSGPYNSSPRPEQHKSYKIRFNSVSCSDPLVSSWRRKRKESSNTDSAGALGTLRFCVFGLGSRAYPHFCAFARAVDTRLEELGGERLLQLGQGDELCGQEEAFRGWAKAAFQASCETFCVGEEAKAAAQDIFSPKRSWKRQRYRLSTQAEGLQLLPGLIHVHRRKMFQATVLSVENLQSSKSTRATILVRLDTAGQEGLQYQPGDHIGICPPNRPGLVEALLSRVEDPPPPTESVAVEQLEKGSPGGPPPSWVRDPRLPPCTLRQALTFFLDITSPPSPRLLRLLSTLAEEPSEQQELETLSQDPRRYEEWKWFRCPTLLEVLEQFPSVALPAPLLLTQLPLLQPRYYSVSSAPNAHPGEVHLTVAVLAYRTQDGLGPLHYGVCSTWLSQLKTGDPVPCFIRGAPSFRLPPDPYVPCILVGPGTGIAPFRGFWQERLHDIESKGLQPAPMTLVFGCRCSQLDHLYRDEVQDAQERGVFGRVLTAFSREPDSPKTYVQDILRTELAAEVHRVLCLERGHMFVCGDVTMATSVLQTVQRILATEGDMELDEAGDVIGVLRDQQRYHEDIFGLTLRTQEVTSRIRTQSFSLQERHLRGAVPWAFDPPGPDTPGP

[3] = Binding affinity against bovine brain nNOS (neuronal).

Compound: CN(C(=O)[C@@H](N)CCC/N=C(\N)N[N+](=O)[O-])[C@@H](CCN)C(N)=O
- Ratio [1]: 40

Compound: N=C(NCCC[C@H](N)C(=O)NCCCN)N[N+](=O)[O-]
- Ki [2]: 118 µM
- Ki (Nitric oxide synthase 3): 213 µM

Compound: CC(C)(C)OC(=O)[C@H](CCN)NC(=O)[C@@H](N)CCC/N=C(\N)N[N+](=O)[O-] (H-[Arg(NO2)]-[Dab]-OtBu)
- Ratio [1]: 28

Compound: NCCN(CC(N)=O)C(=O)[C@@H](N)CCC/N=C(\N)N[N+](=O)[O-]
- Ratio [1]: 3

Compound: NCCC[C@H](NC(=O)[C@@H](N)CCC/N=C(/N)N[N+](=O)[O-])C(N)=O (H-[Arg(NO2)]-[Orn]-NH2)
- Ki [3]: 0.33 µM

Compound: CN(C(=O)[C@@H](N)CCCNC(=N)N[N+](=O)[O-])[C@@H](CCN)C(N)=O (H-[Arg(NO2)]-[NMeDab]-NH2)
- Ki [2]: 340 µM
- Ki (Nitric oxide synthase 3): 95 µM

Compound: NCCCCN(CC(N)=O)C(=O)[C@@H](N)CCC/N=C(\N)N[N+](=O)[O-]
- Ki [2]: 1100 µM
- Ratio [1]: 4
- Ki (Nitric oxide synthase 3): 197 µM

Compound: N=C(NCCC[C@H](N)C(=O)N(CCN)CC(N)=O)N[N+](=O)[O-]
- Ki [2]: 760 µM
- Ki (Nitric oxide synthase 3): 55.5 µM

Compound: N=C(NCCC[C@H](N)C(=O)N[C@@H](CCN)C(=O)O)N[N+](=O)[O-] (H-[Arg(NO2)]-[Dab]-OH)
- Ki [2]: 1210 µM
- Ki (Nitric oxide synthase 3): 98 µM

Compound: N=C(NCCC[C@H](N)C(=O)N(CCCN)CC(N)=O)N[N+](=O)[O-]
- Ki [2]: 1000 µM
- Ki (Nitric oxide synthase 3): 108 µM

Compound: NCCCC[C@H](NC(=O)[C@@H](N)CCC/N=C(\N)N[N+](=O)[O-])C(N)=O (H-[Arg(NO2)]-Lys-NH2)
- Ki [3]: 0.45 µM

Compound: NCCNC(=O)[C@@H](N)CCC/N=C(\N)N[N+](=O)[O-]
- Ratio [1]: 368

Compound: CC(=O)N[C@@H](CCCNC(=N)N[N+](=O)[O-])C(=O)N[C@@H](CCN)C(N)=O (Ac-[Arg(NO2)]-[Dab]-NH2)
- Ki [2]: 2600 µM
- Ki (Nitric oxide synthase 3): 263 µM

Compound: NCC[C@H](NC(=O)[C@@H](N)CCC/N=C(\N)N[N+](=O)[O-])C(=O)O (H-[Arg(NO2)]-[Dab]-OH)
- Ratio [1]: 3.5

Compound: N=C(NCCC[C@H](N)C(=O)NCCN)N[N+](=O)[O-]
- Ki [2]: 100 µM
- Ki (Nitric oxide synthase 3): 199 µM

Compound: N=C(NCCC[C@H](N)C(=O)NCCCCN)N[N+](=O)[O-]
- Ki [2]: 108 µM
- Ki (Nitric oxide synthase 3): 70 µM

Compound: NCCCN(CC(N)=O)C(=O)[C@@H](N)CCC/N=C(\N)N[N+](=O)[O-]
- Ratio [1]: 3.5

Compound: COC(=O)[C@H](CCN)NC(=O)[C@@H](N)CCC/N=C(\N)N[N+](=O)[O-] (H-[Arg(NO2)]-[Dab]-OMe)
- Ratio [1]: 798

Compound: NCCCNC(=O)[C@@H](N)CCC/N=C(\N)N[N+](=O)[O-]
- Ratio [1]: 163

Compound: CC(=O)N[C@@H](CCC/N=C(\N)N[N+](=O)[O-])C(=O)N[C@@H](CCN)C(N)=O (Ac-[Arg(NO2)]-[Dab]-NH2)
- Ratio [1]: 9

Compound: N=C(NCCC[C@H](NC(=O)OCc1ccccc1)C(=O)N[C@@H](CCN)C(N)=O)N[N+](=O)[O-] (Cbz-[Arg(NO2)]-[Dab]-NH2)
- Ki [2]: 1600 µM
- Ki (Nitric oxide synthase 3): 827 µM

Compound: CC(C)(C)OC(=O)[C@H](CCN)NC(=O)[C@@H](N)CCCNC(=N)N[N+](=O)[O-] (H-[Arg(NO2)]-[Dab]-OtBu)
- Ki [2]: 413 µM
- Ki (Nitric oxide synthase 3): 288 µM

Compound: COC(=O)[C@H](CCN)NC(=O)[C@@H](N)CCCNC(=N)N[N+](=O)[O-] (H-[Arg(NO2)]-[Dab]-OMe)
- Ki [2]: 27 µM
- Ki (Nitric oxide synthase 3): 463 µM

Compound: CN(C(=O)[C@@H](N)CCC/N=C(\N)N[N+](=O)[O-])[C@@H](CCCN)C(N)=O
- Ki [2]: 1300 µM
- Ratio [1]: 135
- Ki (Nitric oxide synthase 3): 623 µM

Compound: CN(C(=O)[C@@H](N)CCC/N=C(\N)N[N+](=O)[O-])[C@@H](CCCCN)C(N)=O
- Ki [2]: 1900 µM
- Ratio [1]: 86
- Ki (Nitric oxide synthase 3): 631 µM

Compound: NCCCCNC(=O)[C@@H](N)CCC/N=C(\N)N[N+](=O)[O-]
- Ratio [1]: 200

Compound: NCC[C@H](NC(=O)[C@H](CCC/N=C(\N)N[N+](=O)[O-])NC(=O)OCc1ccccc1)C(N)=O (Cbz-[Arg(NO2)]-[Dab]-NH2)
- Ratio [1]: 16
